From paper PMC6558985 (Nature chemical biology, 2019)

How the values were obtained:
[1] = biological target: T1, Dm-spastin WT (Drosophila melanogaster, UniProt Q8I0P1, DEL311-372); assay: Steady-state ATPase activity, NADH-coupled assay, Dm-spastin wildtype; assay type: biochemical, D. melanogaster; settings: 0.5 mM MgATP
T1 sequence (Q8I0P1 with tags, fused parts or gaps DEL311-372 limits assumed): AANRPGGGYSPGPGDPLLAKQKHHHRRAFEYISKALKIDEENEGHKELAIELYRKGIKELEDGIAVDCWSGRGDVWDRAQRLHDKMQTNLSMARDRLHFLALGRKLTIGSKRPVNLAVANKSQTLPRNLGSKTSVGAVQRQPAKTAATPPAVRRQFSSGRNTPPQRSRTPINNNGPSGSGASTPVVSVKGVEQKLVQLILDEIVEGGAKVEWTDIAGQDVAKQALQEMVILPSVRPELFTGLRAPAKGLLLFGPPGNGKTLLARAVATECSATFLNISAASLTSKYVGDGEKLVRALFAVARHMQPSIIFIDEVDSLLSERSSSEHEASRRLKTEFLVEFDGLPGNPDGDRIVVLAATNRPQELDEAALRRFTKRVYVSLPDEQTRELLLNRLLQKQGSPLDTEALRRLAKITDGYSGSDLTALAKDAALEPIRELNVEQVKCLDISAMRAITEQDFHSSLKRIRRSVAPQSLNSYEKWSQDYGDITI
Summary of the method: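 Recombinant Dm-spastin, wildtype or point mutants, assayed by steady-state ATPase with NADH-coupled read-out at 0.5 mM MgATP over a test-compound concentration series. Data were fit to a sigmoidal dose-response equation to give IC50, average ± s.d., n = 3. Separately, rates across ATP concentrations were fit to a cooperative Michaelis-Menten equation for kcat and K1/2.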

[2] = biological target: T2, Hs-FIGL1 (Homo sapiens, UniProt Q6PIW4); assay: Steady-state ATPase activity, NADH-coupled assay, Hs-FIGL1; assay type: biochemical; settings: 10 µM compound, 0.5 mM MgATP
T2 sequence (Q6PIW4 288-674): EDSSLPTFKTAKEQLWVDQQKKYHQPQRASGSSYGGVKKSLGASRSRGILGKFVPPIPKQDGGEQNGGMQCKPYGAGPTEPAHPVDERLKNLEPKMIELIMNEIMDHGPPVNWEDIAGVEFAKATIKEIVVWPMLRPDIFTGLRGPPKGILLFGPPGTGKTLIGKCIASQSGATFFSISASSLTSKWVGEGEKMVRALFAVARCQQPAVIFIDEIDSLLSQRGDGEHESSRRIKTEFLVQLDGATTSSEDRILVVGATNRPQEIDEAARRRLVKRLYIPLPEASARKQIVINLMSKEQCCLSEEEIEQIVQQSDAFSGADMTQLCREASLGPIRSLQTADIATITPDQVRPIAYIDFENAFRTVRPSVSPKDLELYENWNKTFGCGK
Summary of the method: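 Recombinant AAA protein constructs assayed by steady-state ATPase with NADH-coupled read-out at 0.5 mM MgATP, with test compound at 2 µM or 10 µM. Activity is reported as percent of steady-state ATPase activity, average ± s.d., n = 3.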

[3] = test system: Dm-spastin, Hs-FIGL1, Hs-PCH2, Mm-VCP, Xl-katanin; assay: Screen of selected kinase inhibitors against five AAA proteins; assay type: biochemical; settings: 10 µM compound, 0.5 mM ATP
Summary of the method: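 Five recombinant AAA proteins (Dm-spastin, Hs-FIGL1, Hs-PCH2, Mm-VCP, Xl-katanin) were screened for ATPase activity with each test compound at 10 µM and 0.5 mM MgATP. Activity is expressed as percent of the DMSO control, average of n = 2, binned in 10% steps.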

[4] = biological target: T3, Hs-spastin (Homo sapiens, UniProt Q9UBP0); assay: Steady-state ATPase activity, NADH-coupled assay, Hs-spastin wildtype; assay type: biochemical
T3 sequence (Q9UBP0 229-616): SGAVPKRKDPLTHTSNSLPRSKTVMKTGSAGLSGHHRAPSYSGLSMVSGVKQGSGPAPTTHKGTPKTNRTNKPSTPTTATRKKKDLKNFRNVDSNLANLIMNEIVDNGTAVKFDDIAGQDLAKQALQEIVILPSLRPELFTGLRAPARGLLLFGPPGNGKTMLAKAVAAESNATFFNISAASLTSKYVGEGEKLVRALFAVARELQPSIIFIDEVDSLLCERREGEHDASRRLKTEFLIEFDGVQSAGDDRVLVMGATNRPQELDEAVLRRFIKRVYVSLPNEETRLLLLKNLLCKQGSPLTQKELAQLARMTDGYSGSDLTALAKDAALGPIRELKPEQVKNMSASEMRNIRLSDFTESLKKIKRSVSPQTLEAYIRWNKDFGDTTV
Summary of the method: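 Recombinant human spastin purified from E. coli. Steady-state ATPase inhibition was measured over a test-compound concentration series at 1 mM ATP. IC50 reported as average ± s.d., n = 3.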

inhibition of the ATPase activity of Dm-spastin ([1]; 10 µM compound)	potency of Dm-spastin inhibition (dose-dependent analysis) ([1]; IC50 not determined)	inhibition of Hs-FIGL1 ATPase activity [2]	inhibition of ATPase activity of at least one of five AAA proteins [3] [%]	IC50 [4] [µM]	improved potency on Hs-spastin with respect to compound 5 ([4]; 1 mM ATP)	SMILES
substantially inhibited	micromolar range	also inhibited Hs-FIGL1	> 50	–	–	N#CCc1ccc(Nc2nc(Nc3cc(C4CC4)[nH]n3)c3ccccc3n2)cc1 [compound 1, 2-(4-((4-((5-cyclopropyl-1H-pyrazol-3-yl)amino)quinazolin-2-yl)amino)phenyl)acetonitrile, reference compound]
–	–	–	–	0.132 ± 0.055	~ 30 fold	C[C@@H]1CNCCN1c1nc(Nc2cc(C(C)(C)C)[nH]n2)c2cc[nH]c2n1 [compound 6, (R)-N-(5-(tert-butyl)-1H-pyrazol-3-yl)-2-(2-methylpiperazin-1-yl)-7H-pyrrolo[2,3-d]pyrimidin-4-amine]
